Activity calls are given as the source filed them. No cut-off for these calls is given here.
Assays:
[1] = test system: P19; assay: Cytotoxicity against differentiated mouse P19 cells assessed as cell mass at 1 to 100 uM after 24 hrs by SRB assay relative to control; format: functional
Outline: (§1)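 Cell mass by SRB assay in P19 cells (CRL-1825), either undifferentiated (P19SCs) or differentiated (P19dCs). Cells exposed to 1, 10 or 100 µM for 24, 48 or 72 h. Values expressed relative to untreated control. Means ± SD from at least 4 independent measurements, 6 repeats each. Significance vs control at p<0.05.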

[2] = test system: P19; assay: Cytotoxicity against undifferentiated mouse P19 cells assessed as cell mass at 1 to 100 uM after 72 hrs by SRB assay relative to control; format: functional; outline: as §1
[3] = test system: P19; assay: Cytotoxicity against differentiated mouse P19 cells assessed as cell mass at 1 to 100 uM after 72 hrs by SRB assay relative to control; format: functional; outline: as §1
[4] = test system: P19; assay: Cytotoxicity against differentiated mouse P19 cells assessed as cell mass at 1 to 100 uM after 48 hrs by SRB assay relative to control; format: functional; outline: as §1
[5] = test system: P19; assay: Cytotoxicity against differentiated mouse P19 cells assessed as metabolic activity at 1 to 100 uM after 48 hrs by resazurin assay relative to control; format: functional
Outline: (§2)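 Metabolic activity by resazurin reduction in undifferentiated (P19SCs) or differentiated (P19dCs) P19 cells. Exposure to 1, 10 or 100 µM for 24, 48 or 72 h. Read-out relative to untreated control. Significance vs control at p<0.05.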

[6] = test system: P19; assay: Cytotoxicity against undifferentiated mouse P19 cells assessed as metabolic activity at 1 to 100 uM after 24 hrs by resazurin assay relative to control; format: functional; outline: as §2
[7] = test system: P19; assay: Cytotoxicity against differentiated mouse P19 cells assessed as metabolic activity at 1 to 100 uM after 72 hrs by resazurin assay relative to control; format: functional; outline: as §2
[8] = test system: P19; assay: Cytotoxicity against undifferentiated mouse P19 cells assessed as cell mass at 1 to 100 uM after 24 hrs by SRB assay relative to control; format: functional; outline: as §1
[9] = test system: P19; assay: Cytotoxicity against undifferentiated mouse P19 cells assessed as metabolic activity at 1 to 100 uM after 48 hrs by resazurin assay relative to control; format: functional; outline: as §2
[10] = test system: P19; assay: Cytotoxicity against undifferentiated mouse P19 cells assessed as cell mass at 1 to 100 uM after 48 hrs by SRB assay relative to control; format: functional; outline: as §1
[11] = test system: P19; assay: Cytotoxicity against differentiated mouse P19 cells assessed as metabolic activity at 1 to 100 uM after 24 hrs by resazurin assay relative to control; format: functional; outline: as §2
[12] = test system: P19; assay: Cytotoxicity against undifferentiated mouse P19 cells assessed as metabolic activity at 1 to 100 uM after 72 hrs by resazurin assay relative to control; format: functional; outline: as §2
[13] = test system: P19; assay: Cytotoxicity against undifferentiated mouse P19 cells assessed as mitochondrial membrane potential at 1 uM after 72 hrs by TMRF dye based fluorescence assay relative to control; format: functional
Outline: (§3)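 Undifferentiated (P19SCs) or differentiated (P19dCs) P19 cells incubated 24 or 72 h with 1 or 100 µM. Mitochondrial membrane potential and mitochondrial superoxide levels measured and expressed relative to untreated control. Means ± SD from 4 independent measurements, at least 4 repeats each. Significance at p<0.05.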

[14] = test system: P19; assay: Cytotoxicity against undifferentiated mouse P19 cells assessed as mitochondrial superoxide anion level at 1 uM after 24 hrs by MitoSox dye based fluorescence assay relative to control; format: functional; outline: as §3
[15] = test system: P19; assay: Cytotoxicity against differentiated mouse P19 cells assessed as mitochondrial membrane potential at 1 uM after 24 hrs by TMRF dye based fluorescence assay relative to control; format: functional; outline: as §3
[16] = test system: P19; assay: Cytotoxicity against differentiated mouse P19 cells assessed as mitochondrial superoxide anion level at 100 uM after 72 hrs by MitoSox dye based fluorescence assay relative to control; format: functional; outline: as §3
[17] = test system: P19; assay: Cytotoxicity against differentiated mouse P19 cells assessed as mitochondrial superoxide anion level at 1 uM after 72 hrs by MitoSox dye based fluorescence assay relative to control; format: functional; outline: as §3
[18] = test system: P19; assay: Cytotoxicity against differentiated mouse P19 cells assessed as mitochondrial membrane potential at 100 uM after 24 hrs by TMRF dye based fluorescence assay relative to control; format: functional; outline: as §3
[19] = test system: P19; assay: Cytotoxicity against differentiated mouse P19 cells assessed as mitochondrial superoxide anion level at 100 uM after 24 hrs by MitoSox dye based fluorescence assay relative to control; format: functional; outline: as §3
[20] = test system: P19; assay: Cytotoxicity against undifferentiated mouse P19 cells assessed as mitochondrial superoxide anion level at 100 uM after 24 hrs by MitoSox dye based fluorescence assay relative to control; format: functional; outline: as §3
[21] = test system: P19; assay: Cytotoxicity against differentiated mouse P19 cells assessed as mitochondrial superoxide anion level at 1 uM after 24 hrs by MitoSox dye based fluorescence assay relative to control; format: functional; outline: as §3
[22] = test system: P19; assay: Cytotoxicity against differentiated mouse P19 cells assessed as mitochondrial membrane potential at 1 uM after 72 hrs by TMRF dye based fluorescence assay relative to control; format: functional; outline: as §3
[23] = test system: P19; assay: Cytotoxicity against differentiated mouse P19 cells assessed as mitochondrial membrane potential at 100 uM after 72 hrs by TMRF dye based fluorescence assay relative to control; format: functional; outline: as §3
[24] = test system: P19; assay: Cytotoxicity against undifferentiated mouse P19 cells assessed as mitochondrial superoxide anion level at 1 uM after 72 hrs by MitoSox dye based fluorescence assay relative to control; format: functional; outline: as §3
[25] = test system: P19; assay: Cytotoxicity against undifferentiated mouse P19 cells assessed as mitochondrial membrane potential at 1 uM after 24 hrs by TMRF dye based fluorescence assay relative to control; format: functional; outline: as §3
[26] = test system: P19; assay: Cytotoxicity against undifferentiated mouse P19 cells assessed as mitochondrial membrane potential at 100 uM after 72 hrs by TMRF dye based fluorescence assay relative to control; format: functional; outline: as §3
[27] = test system: P19; assay: Cytotoxicity against undifferentiated mouse P19 cells assessed as mitochondrial superoxide anion level at 100 uM after 72 hrs by MitoSox dye based fluorescence assay relative to control; format: functional; outline: as §3
[28] = test system: P19; assay: Cytotoxicity against undifferentiated mouse P19 cells assessed as mitochondrial membrane potential at 100 uM after 24 hrs by TMRF dye based fluorescence assay relative to control; format: functional; outline: as §3
[29] = biological target: T1, Hexokinase-2 (Mus musculus) (UniProt O08528); assay: Inhibition of HK2 isolated from mouse undifferentiated P19 cell lysates at […] using [U-14C]-labeled glucose as substrate in presence of ATP and NADP by G6PD enzyme coupled spectrophotometric assay
T1 sequence (whole entry): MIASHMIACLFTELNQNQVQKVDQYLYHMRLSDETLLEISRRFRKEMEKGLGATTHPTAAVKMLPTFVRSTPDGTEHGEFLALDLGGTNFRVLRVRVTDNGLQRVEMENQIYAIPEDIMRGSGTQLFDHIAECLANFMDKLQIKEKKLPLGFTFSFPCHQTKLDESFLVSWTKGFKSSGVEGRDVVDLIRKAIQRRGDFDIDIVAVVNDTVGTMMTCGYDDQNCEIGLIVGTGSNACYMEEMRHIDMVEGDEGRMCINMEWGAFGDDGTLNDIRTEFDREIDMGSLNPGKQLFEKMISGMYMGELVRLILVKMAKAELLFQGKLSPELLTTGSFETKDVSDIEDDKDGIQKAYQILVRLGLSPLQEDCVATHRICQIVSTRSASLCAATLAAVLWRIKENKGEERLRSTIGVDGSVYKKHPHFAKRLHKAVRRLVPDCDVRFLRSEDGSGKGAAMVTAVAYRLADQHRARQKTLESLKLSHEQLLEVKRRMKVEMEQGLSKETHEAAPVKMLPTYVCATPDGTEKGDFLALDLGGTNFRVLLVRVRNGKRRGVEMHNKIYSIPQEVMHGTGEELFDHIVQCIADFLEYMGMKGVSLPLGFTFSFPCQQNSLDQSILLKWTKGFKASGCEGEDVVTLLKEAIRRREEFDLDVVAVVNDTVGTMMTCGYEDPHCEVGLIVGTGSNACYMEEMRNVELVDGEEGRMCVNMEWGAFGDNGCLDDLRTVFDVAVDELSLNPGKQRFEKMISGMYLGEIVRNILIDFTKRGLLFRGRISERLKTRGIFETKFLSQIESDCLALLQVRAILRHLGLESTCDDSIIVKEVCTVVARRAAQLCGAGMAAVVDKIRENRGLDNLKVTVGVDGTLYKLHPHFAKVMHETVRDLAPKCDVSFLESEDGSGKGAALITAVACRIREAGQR
Outline: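 Hexokinase activity measured in supernatant of freshly prepared, centrifuged lysates of undifferentiated P19 cells. Buffer was 100 mM Tris-HCl pH 8.0 with 0.5 mM EDTA, 10 mM MgCl2, 2 mM glucose, 0.1 mM NADP and 0.1 U/ml G6PD. After 10 min preincubation at 37°C, 10 mM ATP was added to start the reaction. NADPH formation was followed at 340 nm. Four independent experiments, ≥4 repeats each.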

| Structure (SMILES) | Activity [1] [%] | Activity [2] [%] | Activity [3] [%] | Activity [4] [%] | Activity [5] [%] | Activity [6] [%] | Activity [7] [%] | Activity [8] [%] | Activity [9] [%] | Activity [10] [%] | Activity [11] [%] | Activity [12] [%] | other results |
| --- | --- | --- | --- | --- | --- | --- | --- | --- | --- | --- | --- | --- | --- |
| O=C(c1ccc2c(c1)C(=O)N(c1nc[nH]n1)C2=O)c1ccc2c(c1)C(=O)N(c1nc[nH]n1)C2=O | 93.3 | 45.5 | 82 | 96 | 96.1 | 92.7 | 86.5 | 81.2 | 94 | 77.6 | 114 | 53.2 |  |
| O=C(c1ccc2c(c1)C(=O)N(CCO)C2=O)c1ccc2c(c1)C(=O)N(CCO)C2=O | 96.2 | 106.7 | 80.5 | 108.4 | 103.7 | 101.5 | 99.4 | 83.9 | 107.8 | 92.4 | 113.3 | 113.8 |  |
| O=C(c1ccc2c(c1)C(=O)N(c1ccccc1O)C2=O)c1ccc2c(c1)C(=O)N(c1ccccc1O)C2=O | 95.6 | 106.5 | 79.8 | 93 | 105.3 | 103.5 | 99.4 | 103.6 | 99.7 | 102 | 105 | 101.2 | Activity [13]: 81.9%; Activity [14]: 108.7%; Activity [15]: 117.8%; Activity [16]: 86%; Activity [17]: 97.8%; Activity [18]: 112%; Activity [19]: 168%; Activity [20]: 108.3%; Activity [21]: 111.1%; Activity [22]: 89.4%; Activity [23]: 93.3%; Activity [24]: 115.4%; Activity [25]: 82.2%; Activity [26]: 81.6%; Activity [27]: 129.9%; Activity [28]: 89.6% |
| OC[C@H]1OC(O)C[C@@H](O)[C@@H]1O (some centres not stated) | 90.5 | 103.8 | 97.4 | 93.6 | 101.7 | 100.1 | 94.4 | 120.4 | 91.2 | 99.6 | 90.5 | 101.3 | inhibition [29]: Active |
| O=C(c1ccc2c(c1)C(=O)N(c1c[nH]c(=O)[nH]c1=O)C2=O)c1ccc2c(c1)C(=O)N(c1c[nH]c(=O)[nH]c1=O)C2=O | 95.8 | 97.4 | 90.8 | 88.2 | 105.3 | 113.8 | 105 | 115.2 | 103.2 | 99.4 | 116.3 | 109.6 |  |
| O=C(c1ccc2c(c1)C(=O)N(c1ccc(O)cc1)C2=O)c1ccc2c(c1)C(=O)N(c1ccc(O)cc1)C2=O | 86.7 | 86.8 | 30.9 | 48.5 | 87.4 | 88.5 | 93.8 | 90.2 | 74.4 | 81.8 | 96.2 | 79.9 | Activity [13]: 93%; Activity [14]: 72.1%; Activity [15]: 110.6%; Activity [16]: 118.8%; Activity [17]: 138%; Activity [18]: 65.8%; Activity [19]: 113.2%; Activity [20]: 106.6%; Activity [21]: 75.8%; Activity [22]: 144.7%; Activity [23]: 136.6%; Activity [24]: 78.4%; Activity [25]: 176.1%; Activity [26]: 116.7%; Activity [27]: 72.5%; Activity [28]: 206.6% |
| O=C(c1ccc2c(c1)C(=O)N(CCCO)C2=O)c1ccc2c(c1)C(=O)N(CCCO)C2=O | 110.6 | 100 | 94.7 | 97.9 | 101.1 | 105 | 98.1 | 106 | 98.1 | 101.5 | 100.1 | 100 |  |

Source: ChEMBL document CHEMBL4002604, “Evaluation of biological properties of 3,3',4,4'-benzophenonetetracarboxylic dianhydride derivatives and their ability to inhibit hexokinase activity” (2017)
